What is called kcat is the number of substrate molecules converted per active site and unit of time at saturation. For orientation: Kd means the constant that tells how readily two partners part at equilibrium. Read a low Kd as higher affinity.

The source of these data is publication PMC4696769 (Biochemistry, 2015).

“And” between values parts separate entries of the source, which are not always exact repeats. Equal values may be shown once.

For series [1], the target named is T1, WT AKR1D1 (Homo sapiens, UniProt P51857). Nature of the series: Multiple turnover reactions, stopped-flow transient kinetics. The class given is biochemical. The note with it: 10 mM potassium phosphate buffer, pH 7, 37 °C. The method in brief: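 Multiple-turnover reactions in stopped-flow. […] Both solutions in 10 mM KPi pH 7.0 with 4% acetonitrile at 37 °C. […] At least three traces averaged, fit to a linear or burst-plus-linear equation giving pseudo-first-order kburst and […] kss.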
T1 sequence (P51857 whole entry): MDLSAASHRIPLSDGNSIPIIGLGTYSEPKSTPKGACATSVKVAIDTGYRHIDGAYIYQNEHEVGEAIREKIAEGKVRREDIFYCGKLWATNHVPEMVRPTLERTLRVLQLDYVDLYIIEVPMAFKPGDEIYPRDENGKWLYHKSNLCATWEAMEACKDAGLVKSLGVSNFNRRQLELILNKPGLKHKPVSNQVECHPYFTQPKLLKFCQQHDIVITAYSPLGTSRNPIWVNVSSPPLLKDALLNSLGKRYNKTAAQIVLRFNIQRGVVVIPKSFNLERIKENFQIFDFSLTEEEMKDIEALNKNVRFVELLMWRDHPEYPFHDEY

The target in series [2] is T2, P133R AKR1D1 (Homo sapiens, UniProt P51857, P133R). Briefly: Multiple turnover reactions, stopped-flow transient kinetics. The class given is biochemical. The note with it: 10 mM potassium phosphate buffer, pH 7, 37 °C.
Series [3] addresses T1, WT AKR1D1. Nature of the series: Steroid binding, quenching of energy transfer band of E·NADPH complex.
Series [4] concerns the target T1, WT AKR1D1. Nature of the series: Steady-state kinetic analysis of steroid reduction. The class given is biochemical. The note with it: for kcat: pH 7.0, 37 °C, 7.2 μM NADPH; for Ki: Ki (substrate inhibition; dissociation constant for substrate from the E-NADP+ complex).
Series [5] concerns the target T2, P133R AKR1D1. Briefly: Steroid binding, quenching of energy transfer band of E·NADPH complex.
Series [6] addresses T2, P133R AKR1D1. Briefly: Steady-state kinetic analysis of steroid reduction. The note with it: for kcat: P133R.
Series [7] addresses T1, WT AKR1D1. Nature of the series: Cofactor binding, quenching of intrinsic protein fluorescence. The note with it: pH 7.0, 37 °C.
The target of series [8] is T2, P133R AKR1D1. The description is as above. The note with it: pH 7.0, 37 °C.
In series [9] the target is T1, WT AKR1D1. Briefly: Ligand chase experiment of cofactor. The class given is binding. The note with it: pH 7.0, 37 °C.
The target in series [10] is T2, P133R AKR1D1. Briefly: Ligand chase experiment of cofactor. The class given is binding.
Substrate in series [11]: CC(C)CCC[C@@H](C)[C@H]1CC[C@H]2[C@@H]3[C@H](O)CC4=CC(=O)CC[C@]4(C)[C@H]3CC[C@]12C
Nature of the series: purified protein, by the assay type. Particulars: other: P133R, pH 7.0, 37.0 °C.

Take `C[C@]12CCC(=O)C=C1CC[C@@H]1[C@@H]2C(=O)C[C@@]2(C)[C@H]1CC[C@]2(O)C(=O)CO` [cortisone]: the figures for the kss at WT AKR1D1 [1] and at P133R AKR1D1 [2] were 0.048 ± 0.001 s⁻¹ and 0.040 ± 0.001 s⁻¹, respectively. Further, the “reduction in Kd versus 7α-hydroxycholest-4-en-3-one” value on WT AKR1D1 [3] (WT) was determined as 4 fold.

For `CC(C)CCC[C@@H](C)[C@H]1CC[C@H]2[C@@H]3[C@H](O)CC4=CC(=O)CC[C@]4(C)[C@H]3CC[C@]12C` [7α-hydroxycholest-4-en-3-one], the kcat on WT AKR1D1 [4] (10 mM KPi) was found to be 0.017 ± 0.001 s⁻¹; on WT AKR1D1 [4] (100 mM KPi) it was 0.020 ± 0.002 s⁻¹; on P133R AKR1D1 [6] (10 mM KPi), 0.0017 ± 0.0001 s⁻¹; at P133R AKR1D1 [6] (100 mM KPi, apparent value, enzyme not saturated with NADPH) it was 0.0030 ± 0.0005 s⁻¹. The Ki was 55 ± 14 µM at WT AKR1D1 [4] (10 mM KPi), 46 ± 18 µM on WT AKR1D1 [4] (100 mM KPi) and 51 ± 27 µM on P133R AKR1D1 [6]. Further, the results for the kss on WT AKR1D1 [1] and on P133R AKR1D1 [2] were 0.010 ± 0.002 s⁻¹ and 0.004 ± 0.001 s⁻¹, respectively. In addition, the Kd on WT AKR1D1 [3] worked out at 2.2 ± 0.3 µM; on P133R AKR1D1 [5], 13.6 ± 1.9 µM. Moreover, the entries for the “kcat WT/P133R” value on P133R AKR1D1 [6] (10 mM KPi) and at P133R AKR1D1 [6] (100 mM KPi) were 10 and 6.7, respectively. Besides, on P133R AKR1D1 [6] (100 mM KPi), the “kcat/Km WT/P133R (fold decrease in catalytic efficiency)” value was 13 and 13.3.

For `NC(=O)c1ccc[n+]([C@@H]2O[C@H](COP(=O)([O-])OP(=O)(O)OC[C@H]3O[C@@H](n4cnc5c(N)ncnc54)[C@H](OP(=O)(O)O)[C@@H]3O)[C@@H](O)[C@H]2O)c1` [NADP^+], the Kd at WT AKR1D1 [7] (10 mM KPi) is 0.0043 ± 0.0006 µM; at WT AKR1D1 [7] (100 mM KPi) it was 0.237 ± 0.005 µM; at P133R AKR1D1 [8] (10 mM KPi) it was 0.08 ± 0.006 µM; on P133R AKR1D1 [8] (100 mM KPi), 27.1 ± 1.3 µM. Further, the “koff (rate of NADP+ release)” value at WT AKR1D1 [9] (10 mM KPi) is 0.164 ± 0.007 s⁻¹; on WT AKR1D1 [9] (100 mM KPi) it was 0.28 s⁻¹ and 0.276 ± 0.008 s⁻¹; at P133R AKR1D1 [10] (10 mM KPi) it was 8.9 ± 0.2 s⁻¹; at P133R AKR1D1 [10] (100 mM KPi, too fast for instrument (dead time ~1.8 ms)), above 50 s⁻¹.

For `NC(=O)C1=CN([C@@H]2O[C@H](COP(=O)(O)OP(=O)(O)OC[C@H]3O[C@@H](n4cnc5c(N)ncnc54)[C@H](O)[C@@H]3O)[C@@H](O)[C@H]2O)C=CC1` [NADH], the Kd at WT AKR1D1 [7] (10 mM KPi) is 24.8 ± 1.7 µM; on WT AKR1D1 [7] (100 mM KPi), 34.8 ± 3.5 µM; on P133R AKR1D1 [8] (10 mM KPi), 28.4 ± 1.9 µM; at P133R AKR1D1 [8] (100 mM KPi), 34.5 ± 3.8 µM.

In the case of `CC(C)(C)NC(=O)[C@H]1CC[C@H]2[C@@H]3CC[C@H]4NC(=O)C=C[C@]4(C)[C@H]3CC[C@]12C` [finasteride], the results for the Kd on WT AKR1D1 [3] and on P133R AKR1D1 [5] were 3.7 ± 0.2 µM and 14.2 ± 1.3 µM, respectively.

B1: P133R AKR1D1 (Homo sapiens; P133R) (protein)
chain: MDLSAASHRIPLSDGNSIPIIGLGTYSEPKSTPKGACATSVKVAIDTGYRHIDGAYIYQNEHEVGEAIREKIAEGKVRREDIFYCGKLWATNHVPEMVRPTLERTLRVLQLDYVDLYIIEVPMAFKPGDEIYRRDENGKWLYHKSNLCATWEAMEACKDAGLVKSLGVSNFNRRQLELILNKPGLKHKPVSNQVECHPYFTQPKLLKFCQQHDIVITAYSPLGTSRNPIWVNVSSPPLLKDALLNSLGKRYNKTAAQIVLRFNIQRGVVVIPKSFNLERIKENFQIFDFSLTEEEMKDIEALNKNVRFVELLMWRDHPEYPFHDEY
Regarding B1, the Km in series [11] (10 mM KPi) is on record as 2.4 ± 0.7 (WT/P133R 0.42) μM; in series [11] (100 mM KPi, apparent value) it was 1.0 ± 0.4 (WT/P133R 0.5) μM.
